ChEMBL document CHEMBL4265954, “Discovery of potent liver-selective stearoyl-CoA desaturase-1 (SCD1) inhibitors, thiazole-4-acetic acid derivatives, for the treatment of diabetes, hepatic steatosis, and obesity” (Eur J Med Chem, 2018)
Converted amounts (≈) assume the structure as drawn. The source made the active and inactive calls. No cut-off for these calls is given here.

How the values were obtained:
[1] = target: Acyl-CoA (8-3)-desaturase (Homo sapiens, UniProt O60427); assay: Inhibition of delta-5 fatty acid desaturase (unknown origin)
Chain of Acyl-CoA (8-3)-desaturase (O60427 whole entry): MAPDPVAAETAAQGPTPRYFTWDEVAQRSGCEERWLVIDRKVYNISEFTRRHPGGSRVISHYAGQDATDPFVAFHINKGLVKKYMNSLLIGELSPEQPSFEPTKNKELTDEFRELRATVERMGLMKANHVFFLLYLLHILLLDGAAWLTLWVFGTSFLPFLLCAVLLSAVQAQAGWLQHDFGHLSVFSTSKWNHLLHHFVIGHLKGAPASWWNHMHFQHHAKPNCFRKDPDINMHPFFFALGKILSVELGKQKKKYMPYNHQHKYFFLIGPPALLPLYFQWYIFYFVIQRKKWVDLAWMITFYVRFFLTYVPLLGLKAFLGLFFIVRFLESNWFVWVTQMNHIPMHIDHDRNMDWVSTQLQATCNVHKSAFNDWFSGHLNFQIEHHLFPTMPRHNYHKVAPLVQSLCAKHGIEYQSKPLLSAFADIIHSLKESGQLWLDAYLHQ

Mus musculus [2] = assay: Ex vivo inhibition of SCD1 in C57BL/6J mouse liver assessed as residual activity at 10 mg/kg, po treated for 6 hrs followed by incubation with [14C]stearoyl-CoA substrate for 10 mins by TLC assay relative to control; format: functional
In short: (§1)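 Male 6-week-old C57BL/6J mice dosed orally as a suspension in 0.5% methylcellulose. Liver or eyelid was taken 6 or 24 h later and homogenized in 100 mM Tris-HCl pH 7.4 with 0.25 M sucrose. S9 was obtained at 10,000 × g, 4 °C. S9 was incubated with [14C]stearoyl-CoA, NADH, MgCl2 and cytochrome b5 at room temperature, 10 min for liver and 30 min for eyelid. Lipids were saponified and run on AgNO3 TLC to quantify stearate and oleate. Result is % of vehicle control.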

Acyl-CoA desaturase 1 = target: T1, Acyl-CoA desaturase 1 (Mus musculus, UniProt P13516); assay: Inhibition of mouse liver microsome SCD assessed as reduction in [3H]H2O production using stearoyl [9,10-3H]CoA as substrate in presence of NADH incubated for 30 mins by scintillation counting method; format: microsomes
T1 sequence (P13516 whole entry): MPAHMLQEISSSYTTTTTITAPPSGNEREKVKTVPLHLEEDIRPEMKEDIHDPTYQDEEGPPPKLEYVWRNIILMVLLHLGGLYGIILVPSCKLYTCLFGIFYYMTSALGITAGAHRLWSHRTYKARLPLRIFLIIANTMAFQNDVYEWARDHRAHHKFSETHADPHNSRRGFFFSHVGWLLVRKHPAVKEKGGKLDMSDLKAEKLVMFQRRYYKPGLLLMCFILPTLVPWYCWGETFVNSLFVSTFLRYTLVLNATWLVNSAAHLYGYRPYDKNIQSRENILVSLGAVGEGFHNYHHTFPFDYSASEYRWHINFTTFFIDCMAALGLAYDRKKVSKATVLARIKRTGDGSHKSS
In short: (§2)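 Desaturation of [9,10-3H]stearoyl-CoA measured as released [3H]H2O. Water was separated from charcoal-adsorbed substrate by filtration and counted by scintillation. Remaining activity = (compound − background)/(control − background). DMSO wells served as control and pre-stopped wells as background. IC50 was interpolated from the two points bracketing 50%.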

Mus musculus [3] = assay: Ex vivo inhibition of SCD1 in C57BL/6J mouse eyelid assessed as residual activity at 0.1 mg/kg, po treated for 6 hrs followed by incubation with [14C]stearoyl-CoA substrate for 30 mins by TLC assay relative to control; format: organism-based; in short: as §1
Mus musculus [4] = assay: Ex vivo inhibition of SCD1 in C57BL/6J mouse liver treated orally for 6 hrs followed by incubation with [14C]stearoyl-CoA substrate for 10 mins by TLC assay; format: functional, organism-based; in short: as §1
Stearoyl-CoA desaturase = target: T2, Stearoyl-CoA desaturase (Homo sapiens, UniProt O00767); assay: Inhibition of recombinant human SCD1 expressed in baculovirus expression system assessed as reduction in [3H]H2O production using stearoyl [9,10-3H]CoA as substrate in presence of NADH incubated for 30 mins by scintillation counting method; in short: as §2
T2 sequence (O00767 whole entry): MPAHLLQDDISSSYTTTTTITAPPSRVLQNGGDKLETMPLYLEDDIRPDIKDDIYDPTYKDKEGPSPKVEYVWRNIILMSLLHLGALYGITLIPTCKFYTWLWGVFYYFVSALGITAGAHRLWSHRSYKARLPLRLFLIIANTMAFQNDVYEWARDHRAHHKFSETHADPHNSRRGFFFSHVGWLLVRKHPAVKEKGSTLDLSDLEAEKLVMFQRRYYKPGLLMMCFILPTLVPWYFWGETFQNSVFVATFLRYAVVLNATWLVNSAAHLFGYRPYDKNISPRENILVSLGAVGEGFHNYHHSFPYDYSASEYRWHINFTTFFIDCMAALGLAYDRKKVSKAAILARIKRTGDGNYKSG

Mus musculus [5] = assay: Ex vivo inhibition of SCD1 in C57BL/6J mouse liver assessed as residual activity at 0.1 mg/kg, po treated for 6 hrs followed by incubation with [14C]stearoyl-CoA substrate for 10 mins by TLC assay relative to control; format: functional; in short: as §1
[6] = Solubility of the compound in PBS at pH 7.2; format: physicochemical
[7] = AUC (0 to infinity) in C57BL/6J mouse at 10 mg/kg, po; format: ADME, organism-based; parameters: dose 10 mg/kg, time infinity, route oral; conditions: in vivo
Mus musculus [8] = assay: Ex vivo inhibition of SCD1 in C57BL/6J mouse liver assessed as residual activity at 1 mg/kg, po treated for 24 hrs followed by incubation with [14C]stearoyl-CoA substrate for 10 mins by TLC assay relative to control; format: functional; in short: as §1
[9] = Apparent permeability of the compound in human Caco2 cells; format: ADME, cell-based; conditions: Caco-2
Mus musculus [10] = assay: Antiobesity activity in high fat diet fed C57BL/6J mouse assessed as reduction in diet-induced body weight gain at 10 mg/kg, po administered as diet mixture for 43 days relative to control; format: functional
In short: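 C57BL/6J mice, individually housed, fed HFD for one month, then given HFD admixed with drug (0.0040% for 3 mg/kg/day, 0.0133% for 10 mg/kg/day) for 43 days, from 10 to 16 weeks of age. Chow-fed normal group as control. Body weight measured every 3–4 days. Mean ± SD, n=5–8. Dunnett's test versus HFD control.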

Mus musculus [11] = assay: Ex vivo inhibition of SCD1 in C57BL/6J mouse eyelid treated orally for 6 hrs followed by incubation with [14C]stearoyl-CoA substrate for 30 mins by TLC assay; format: organism-based; conditions: po; in short: as §1
Mus musculus [12] = assay: Ex vivo inhibition of SCD1 in C57BL/6J mouse liver assessed as residual activity at 1 mg/kg, po treated for 6 hrs followed by incubation with [14C]stearoyl-CoA substrate for 10 mins by TLC assay relative to control; format: functional; in short: as §1
Mus musculus [13] = assay: Ex vivo inhibition of SCD1 in C57BL/6J mouse eyelid assessed as residual activity at 10 mg/kg, po treated for 6 hrs followed by incubation with [14C]stearoyl-CoA substrate for 30 mins by TLC assay relative to control; format: organism-based; in short: as §1
Mus musculus [14] = assay: Ex vivo inhibition of SCD1 in C57BL/6J mouse eyelid assessed as residual activity at 100 mg/kg, po treated for 24 hrs followed by incubation with [14C]stearoyl-CoA substrate for 30 mins by TLC assay relative to control; format: organism-based; in short: as §1
Mus musculus [15] = assay: Ex vivo inhibition of SCD1 in C57BL/6J mouse eyelid assessed as residual activity at 0.1 mg/kg, po treated for 24 hrs followed by incubation with [14C]stearoyl-CoA substrate for 30 mins by TLC assay relative to control; format: organism-based; in short: as §1
Mus musculus [16] = assay: Ex vivo inhibition of SCD1 in C57BL/6J mouse eyelid assessed as residual activity at 10 mg/kg, po treated for 24 hrs followed by incubation with [14C]stearoyl-CoA substrate for 30 mins by TLC assay relative to control; format: organism-based; in short: as §1
Mus musculus [17] = assay: Ex vivo inhibition of SCD1 in C57BL/6J mouse liver assessed as residual activity at 10 mg/kg, po treated for 24 hrs followed by incubation with [14C]stearoyl-CoA substrate for 10 mins by TLC assay relative to control; format: functional; in short: as §1
Mus musculus [18] = assay: Ex vivo inhibition of SCD1 in C57BL/6J mouse liver assessed as residual activity at 0.1 mg/kg, po treated for 24 hrs followed by incubation with [14C]stearoyl-CoA substrate for 10 mins by TLC assay relative to control; format: functional; in short: as §1
Mus musculus [19] = assay: Ex vivo inhibition of SCD1 in C57BL/6J mouse eyelid assessed as residual activity at 1 mg/kg, po treated for 6 hrs followed by incubation with [14C]stearoyl-CoA substrate for 30 mins by TLC assay relative to control; format: organism-based; in short: as §1
[20] = Oral bioavailability in C57BL/6J mouse at 10 mg/kg; format: ADME, organism-based; conditions: in vivo
In short: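 Two male C57BL/6J mice per route, 10 mg/kg po and 1 mg/kg iv. Plasma concentration–time profiles gave Cmax, tmax, terminal half-life and AUC0-inf. Bioavailability was derived from the po and iv data.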

Mus musculus [21] = assay: Ex vivo inhibition of SCD1 in C57BL/6J mouse eyelid assessed as residual activity at 1 mg/kg, po treated for 24 hrs followed by incubation with [14C]stearoyl-CoA substrate for 30 mins by TLC assay relative to control; format: organism-based; in short: as §1

In the case of `Cc1csc(NC(=O)c2ccc(CNc3ccccc3C)cc2)n1`, the IC50 [1] is reported as > 30000 nM, the Activity (Mus musculus [2]) is reported as 22% and the IC50 (Acyl-CoA desaturase 1) is reported as 3.8 nM. The Activity (Mus musculus [3]) was 144%, the inhibition (Mus musculus [4]) was “Dose-dependent effect” and the IC50 (Stearoyl-CoA desaturase) was 6.4 nM. The Activity (Mus musculus [5]) was 58%, the solubility [6] was 2.4 µM (≈ 0.81 µg/mL) and the AUC(0-inf) [7] was 2.4 µM·h. The Activity (Mus musculus [8]) was 120%, the Papp [9] was 12.7 ×10⁻⁶ cm/s and the Activity (Mus musculus [10]) was “Active”. The “inhibition (INH)” value (Mus musculus [11]) was “Dose-dependent effect”, the Activity (Mus musculus [12]) was 24% and the Activity (Mus musculus [13]) was -2%. For the same compound, the Activity (Mus musculus [14]) was 4%, the Activity (Mus musculus [15]) was 100% and the Activity (Mus musculus [16]) was 4%. The Activity (Mus musculus [17]) was 109%, the Activity (Mus musculus [18]) was 105% and the Activity (Mus musculus [19]) was 41%. It also gave a bioavailability [20] of 15% and an Activity (Mus musculus [21]) of 82%.
